Assay: Adverse events suspected to be study drug related, phase 1 study
Format: in vivo, human
Outline: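 Adult patients with advanced solid tumours and confirmed MET dysregulation took oral capsules twice daily from 100 up to 600 mg in escalation, or 400 mg bid tablets, in 28-day cycles. Expansion was 600 mg bid capsules, with a switch to 400 mg bid tablets allowed. Patients were included if they had ≥1 dose and ≥1 valid post-baseline safety assessment. Events were graded by CTCAE v4.0.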

[1] = drug-related, escalation 600 mg bid n=8
[2] = drug-related, escalation 100-350 mg bid n=16
[3] = drug-related, expansion RP2D HCC n=11
[4] = drug-related, expansion RP2D gastric cancer n=9
[5] = drug-related, expansion RP2D other n=18

CNC(=O)c1ccc(-c2cnc3ncc(Cc4ccc5ncccc5c4)n3n2)cc1F [capmatinib]
Hypoalbuminemia, grade 3/4 [1]: 0 n (%) | Hypophagia, all grades [1]: 0 n (%) | Hypophagia, grade 3/4 [1]: 0 n (%) | Lipase increased, all grades [1]: 0 n (%) | Lipase increased, grade 3/4 [1]: 0 n (%) | Maculo‐papular rash, all grades [1]: 0 n (%) | Maculo‐papular rash, grade 3/4 [1]: 0 n (%) | Myalgia, all grades [1]: 0 n (%) | Myalgia, grade 3/4 [1]: 0 n (%) | Nausea, all grades [1]: 3 (38) n (%) | Nausea, grade 3/4 [1]: 0 n (%) | Odynophagia, all grades [1]: 0 n (%) | Odynophagia, grade 3/4 [1]: 0 n (%) | Peripheral edema, all grades [1]: 1 (13) n (%) | Peripheral edema, grade 3/4 [1]: 0 n (%) | Pyrexia, all grades [1]: 0 n (%) | Pyrexia, grade 3/4 [1]: 0 n (%) | Stomatitis, all grades [1]: 1 (13) n (%) | Stomatitis, grade 3/4 [1]: 0 n (%) | Thrombocytopenia, all grades [1]: 0 n (%) | Thrombocytopenia, grade 3/4 [1]: 0 n (%) | Total protein decreased, all grades [1]: 1 (13) n (%) | Total protein decreased, grade 3/4 [1]: 0 n (%) | Upper abdominal pain, all grades [1]: 0 n (%) | Upper abdominal pain, grade 3/4 [1]: 0 n (%) | Vomiting, all grades [1]: 3 (38) n (%) | Vomiting, grade 3/4 [1]: 0 n (%) | ALT increased, all grades [2]: 0 n (%) | ALT increased, grade 3/4 [2]: 0 n (%) | AST increased, all grades [2]: 1 (6) n (%) | Amylase increased, all grades [2]: 2 (13) n (%) | Amylase increased, grade 3/4 [2]: 1 (6) n (%) | Asthenia, all grades [2]: 4 (25) n (%) | Asthenia, grade 3/4 [2]: 0 n (%) | Blood bilirubin increased, all grades [2]: 3 (19) n (%) | Blood bilirubin increased, grade 3/4 [2]: 1 (6) n (%) | Blood creatinine increased, all grades [2]: 2 (13) n (%) | Blood creatinine increased, grade 3/4 [2]: 0 n (%) | Constipation, all grades [2]: 2 (13) n (%) | Constipation, grade 3/4 [2]: 0 n (%) | Decreased appetite, all grades [2]: 5 (31) n (%) | Decreased appetite, grade 3/4 [2]: 1 (6) n (%) | Diarrhea, all grades [2]: 2 (13) n (%) | Diarrhea, grade 3/4 [2]: 0 n (%) | Dizziness, all grades [2]: 0 n (%) | Dizziness, grade 3/4 [2]: 0 n (%) | Dyspepsia, all grades [2]: 0 n (%) | Dyspepsia, grade 3/4 [2]: 0 n (%) | Fatigue, all grades [2]: 3 (19) n (%) | Fatigue, grade 3/4 [2]: 2 (13) n (%) | Headache, all grades [2]: 1 (6) n (%) | Headache, grade 3/4 [2]: 0 n (%) | Hypoalbuminemia, all grades [2]: 3 (19) n (%) | Hypoalbuminemia, grade 3/4 [2]: 1 (6) n (%) | Hypophagia, all grades [2]: 2 (13) n (%) | Hypophagia, grade 3/4 [2]: 2 (13) n (%) | Lipase increased, all grades [2]: 1 (6) n (%) | Lipase increased, grade 3/4 [2]: 1 (6) n (%) | Maculo‐papular rash, all grades [2]: 0 n (%) | Maculo‐papular rash, grade 3/4 [2]: 0 n (%) | Myalgia, all grades [2]: 2 (13) n (%) | Myalgia, grade 3/4 [2]: 0 n (%) | Nausea, all grades [2]: 3 (19) n (%) | Nausea, grade 3/4 [2]: 0 n (%) | Odynophagia, all grades [2]: 1 (6) n (%) | Odynophagia, grade 3/4 [2]: 0 n (%) | Peripheral edema, all grades [2]: 3 (19) n (%) | Peripheral edema, grade 3/4 [2]: 1 (6) n (%) | Pyrexia, all grades [2]: 1 (6) n (%) | Pyrexia, grade 3/4 [2]: 0 n (%) | Stomatitis, all grades [2]: 0 n (%) | Stomatitis, grade 3/4 [2]: 0 n (%) | Thrombocytopenia, all grades [2]: 1 (6) n (%) | Thrombocytopenia, grade 3/4 [2]: 0 n (%) | Total protein decreased, all grades [2]: 1 (6) n (%) | Total protein decreased, grade 3/4 [2]: 0 n (%) | Upper abdominal pain, all grades [2]: 1 (6) n (%) | Upper abdominal pain, grade 3/4 [2]: 0 n (%) | Vomiting, all grades [2]: 4 (25) n (%) | Vomiting, grade 3/4 [2]: 0 n (%) | ALT increased, all grades [3]: 0 n (%) | ALT increased, grade 3/4 [3]: 0 n (%) | AST increased, all grades [3]: 1 (9) n (%) | AST increased, grade 3/4 [3]: 1 (9) n (%) | Amylase increased, all grades [3]: 0 n (%) | Amylase increased, grade 3/4 [3]: 0 n (%) | Asthenia, all grades [3]: 1 (9) n (%) | Asthenia, grade 3/4 [3]: 0 n (%) | Blood bilirubin increased, all grades [3]: 0 n (%) | Blood bilirubin increased, grade 3/4 [3]: 0 n (%) | Blood creatinine increased, all grades [3]: 1 (9) n (%) | Blood creatinine increased, grade 3/4 [3]: 1 (9) n (%) | Constipation, all grades [3]: 0 n (%) | Constipation, grade 3/4 [3]: 0 n (%) | Decreased appetite, all grades [3]: 2 (18) n (%) | Decreased appetite, grade 3/4 [3]: 0 n (%) | Diarrhea, all grades [3]: 4 (36) n (%) | Diarrhea, grade 3/4 [3]: 0 n (%) | Dizziness, all grades [3]: 1 (9) n (%) | Dizziness, grade 3/4 [3]: 0 n (%) | Dyspepsia, all grades [3]: 0 n (%) | Dyspepsia, grade 3/4 [3]: 0 n (%) | Fatigue, all grades [3]: 3 (27) n (%) | Fatigue, grade 3/4 [3]: 0 n (%) | Headache, all grades [3]: 0 n (%) | Headache, grade 3/4 [3]: 0 n (%) | Hypoalbuminemia, all grades [3]: 0 n (%) | Hypoalbuminemia, grade 3/4 [3]: 0 n (%) | Lipase increased, all grades [3]: 2 (18) n (%) | Lipase increased, grade 3/4 [3]: 2 (18) n (%) | Localized edema, all grades [3]: 0 n (%) | Localized edema, grade 3/4 [3]: 0 n (%) | Maculo‐papular rash, all grades [3]: 0 n (%) | Maculo‐papular rash, grade 3/4 [3]: 0 n (%) | Myalgia, all grades [3]: 0 n (%) | Myalgia, grade 3/4 [3]: 0 n (%) | Nausea, all grades [3]: 5 (46) n (%) | Nausea, grade 3/4 [3]: 1 (9) n (%) | Odynophagia, all grades [3]: 0 n (%) | Odynophagia, grade 3/4 [3]: 0 n (%) | Peripheral edema, all grades [3]: 3 (27) n (%) | Peripheral edema, grade 3/4 [3]: 0 n (%) | Pyrexia, all grades [3]: 0 n (%) | Pyrexia, grade 3/4 [3]: 0 n (%) | Stomatitis, all grades [3]: 0 n (%) | Stomatitis, grade 3/4 [3]: 0 n (%) | Thrombocytopenia, all grades [3]: 1 (9) n (%) | Thrombocytopenia, grade 3/4 [3]: 0 n (%) | Total protein decreased, all grades [3]: 0 n (%) | Total protein decreased, grade 3/4 [3]: 0 n (%) | Upper abdominal pain, all grades [3]: 0 n (%) | Upper abdominal pain, grade 3/4 [3]: 0 n (%) | Vomiting, all grades [3]: 3 (27) n (%) | Vomiting, grade 3/4 [3]: 1 (9) n (%) | ALT increased, all grades [4]: 1 (11) n (%) | ALT increased, grade 3/4 [4]: 1 (11) n (%) | AST increased, all grades [4]: 1 (11) n (%) | Amylase increased, all grades [4]: 0 n (%) | Amylase increased, grade 3/4 [4]: 0 n (%) | Asthenia, all grades [4]: 0 n (%) | Asthenia, grade 3/4 [4]: 0 n (%) | Blood bilirubin increased, all grades [4]: 0 n (%) | Blood bilirubin increased, grade 3/4 [4]: 0 n (%) | Blood creatinine increased, all grades [4]: 0 n (%) | Blood creatinine increased, grade 3/4 [4]: 0 n (%) | Constipation, all grades [4]: 0 n (%) | Constipation, grade 3/4 [4]: 0 n (%) | Decreased appetite, all grades [4]: 0 n (%) | Decreased appetite, grade 3/4 [4]: 0 n (%) | Diarrhea, all grades [4]: 0 n (%) | Diarrhea, grade 3/4 [4]: 0 n (%) | Dizziness, all grades [4]: 0 n (%) | Dizziness, grade 3/4 [4]: 0 n (%) | Dyspepsia, all grades [4]: 0 n (%) | Dyspepsia, grade 3/4 [4]: 0 n (%) | Fatigue, all grades [4]: 3 (33) n (%) | Fatigue, grade 3/4 [4]: 1 (11) n (%) | Headache, all grades [4]: 1 (11) n (%) | Headache, grade 3/4 [4]: 0 n (%) | Hypoalbuminemia, all grades [4]: 0 n (%) | Hypoalbuminemia, grade 3/4 [4]: 0 n (%) | Lipase increased, all grades [4]: 0 n (%) | Lipase increased, grade 3/4 [4]: 0 n (%) | Localized edema, all grades [4]: 0 n (%) | Localized edema, grade 3/4 [4]: 0 n (%) | Maculo‐papular rash, all grades [4]: 0 n (%) | Maculo‐papular rash, grade 3/4 [4]: 0 n (%) | Myalgia, all grades [4]: 0 n (%) | Myalgia, grade 3/4 [4]: 0 n (%) | Nausea, all grades [4]: 0 n (%) | Nausea, grade 3/4 [4]: 0 n (%) | Odynophagia, all grades [4]: 0 n (%) | Odynophagia, grade 3/4 [4]: 0 n (%) | Peripheral edema, all grades [4]: 3 (33) n (%) | Peripheral edema, grade 3/4 [4]: 0 n (%) | Pyrexia, all grades [4]: 0 n (%) | Pyrexia, grade 3/4 [4]: 0 n (%) | Stomatitis, all grades [4]: 0 n (%) | Stomatitis, grade 3/4 [4]: 0 n (%) | Thrombocytopenia, all grades [4]: 1 (11) n (%) | Thrombocytopenia, grade 3/4 [4]: 1 (11) n (%) | Total protein decreased, all grades [4]: 0 n (%) | Total protein decreased, grade 3/4 [4]: 0 n (%) | Upper abdominal pain, all grades [4]: 0 n (%) | Upper abdominal pain, grade 3/4 [4]: 0 n (%) | Vomiting, all grades [4]: 0 n (%) | Vomiting, grade 3/4 [4]: 0 n (%) | ALT increased, all grades [5]: 1 (6) n (%) | ALT increased, grade 3/4 [5]: 1 (6) n (%) | AST increased, all grades [5]: 2 (11) n (%) | Amylase increased, all grades [5]: 0 n (%) | Amylase increased, grade 3/4 [5]: 0 n (%) | Asthenia, all grades [5]: 1 (6) n (%) | Asthenia, grade 3/4 [5]: 0 n (%) | Blood bilirubin increased, all grades [5]: 0 n (%) | Blood bilirubin increased, grade 3/4 [5]: 0 n (%) | Blood creatinine increased, all grades [5]: 1 (6) n (%) | Blood creatinine increased, grade 3/4 [5]: 0 n (%) | Constipation, all grades [5]: 1 (6) n (%) | Constipation, grade 3/4 [5]: 0 n (%) | Decreased appetite, all grades [5]: 2 (11) n (%) | Decreased appetite, grade 3/4 [5]: 0 n (%) | Diarrhea, all grades [5]: 3 (17) n (%) | Diarrhea, grade 3/4 [5]: 0 n (%) | Dizziness, all grades [5]: 1 (6) n (%) | Dizziness, grade 3/4 [5]: 0 n (%) | Dyspepsia, all grades [5]: 2 (11) n (%) | Dyspepsia, grade 3/4 [5]: 0 n (%) | Fatigue, all grades [5]: 3 (17) n (%) | Fatigue, grade 3/4 [5]: 0 n (%) | Headache, all grades [5]: 0 n (%) | Headache, grade 3/4 [5]: 0 n (%) | Hypoalbuminemia, all grades [5]: 1 (6) n (%) | Hypoalbuminemia, grade 3/4 [5]: 0 n (%) | Lipase increased, all grades [5]: 1 (6) n (%) | Lipase increased, grade 3/4 [5]: 0 n (%) | Localized edema, all grades [5]: 2 (11) n (%) | Localized edema, grade 3/4 [5]: 0 n (%) | Maculo‐papular rash, all grades [5]: 2 (11) n (%) | Maculo‐papular rash, grade 3/4 [5]: 0 n (%) | Myalgia, all grades [5]: 2 (11) n (%) | Myalgia, grade 3/4 [5]: 0 n (%) | Nausea, all grades [5]: 6 (33) n (%) | Nausea, grade 3/4 [5]: 0 n (%) | Odynophagia, all grades [5]: 0 n (%) | Odynophagia, grade 3/4 [5]: 0 n (%) | Peripheral edema, all grades [5]: 4 (22) n (%) | Peripheral edema, grade 3/4 [5]: 0 n (%) | Pyrexia, all grades [5]: 0 n (%) | Pyrexia, grade 3/4 [5]: 0 n (%) | Stomatitis, all grades [5]: 1 (6) n (%) | Stomatitis, grade 3/4 [5]: 0 n (%) | Thrombocytopenia, all grades [5]: 0 n (%) | Thrombocytopenia, grade 3/4 [5]: 0 n (%) | Total protein decreased, all grades [5]: 0 n (%) | Total protein decreased, grade 3/4 [5]: 0 n (%) | Upper abdominal pain, all grades [5]: 0 n (%) | Upper abdominal pain, grade 3/4 [5]: 0 n (%) | Vomiting, all grades [5]: 4 (22) n (%) | Vomiting, grade 3/4 [5]: 0 n (%) | lipase increase, grade 3 or 4 (suspected study drug‐related, dose‐expansion cohorts): 5%

Reference: paper PMC7004521 (Cancer Science, 2019)
